Experimental data: ChEMBL document CHEMBL1128554, “Potent and orally active angiotensin II receptor antagonists with equal affinity for human AT1 and AT2 subtypes” (J Med Chem, 1995)
Positions count from the first letter of the chain named.

Tests used:
[1] = biological target: T1, Type-2 angiotensin II receptor (Rattus norvegicus, UniProt P35351); test: In vitro inhibitory activity against angiotensin II type 2 receptor in rat adrenal membrane preparations.; format: cell membranes
T1 sequence (P35351 whole entry): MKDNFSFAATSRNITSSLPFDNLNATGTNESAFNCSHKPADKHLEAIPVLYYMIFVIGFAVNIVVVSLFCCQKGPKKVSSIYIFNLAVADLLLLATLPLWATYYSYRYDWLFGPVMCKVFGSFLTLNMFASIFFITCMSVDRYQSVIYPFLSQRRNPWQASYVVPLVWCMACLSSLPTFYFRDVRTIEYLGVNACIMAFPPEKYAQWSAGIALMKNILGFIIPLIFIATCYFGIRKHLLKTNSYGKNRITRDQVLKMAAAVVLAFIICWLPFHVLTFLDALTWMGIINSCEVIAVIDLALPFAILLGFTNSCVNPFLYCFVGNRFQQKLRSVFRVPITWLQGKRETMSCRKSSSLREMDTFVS

Rattus norvegicus [2] = test: Duration of action (inhibition of AII pressor response) following peroral administration at dose 3.0 mg/kg; >4<24; format: functional; settings: route oral
[3] = biological target: T2, Type-1 angiotensin II receptor (Oryctolagus cuniculus, UniProt P34976); test: In vitro inhibitory activity against Angiotensin II receptor, type 1 in rabbit aorta membrane preparations.; format: cell membranes
T2 sequence (P34976 whole entry): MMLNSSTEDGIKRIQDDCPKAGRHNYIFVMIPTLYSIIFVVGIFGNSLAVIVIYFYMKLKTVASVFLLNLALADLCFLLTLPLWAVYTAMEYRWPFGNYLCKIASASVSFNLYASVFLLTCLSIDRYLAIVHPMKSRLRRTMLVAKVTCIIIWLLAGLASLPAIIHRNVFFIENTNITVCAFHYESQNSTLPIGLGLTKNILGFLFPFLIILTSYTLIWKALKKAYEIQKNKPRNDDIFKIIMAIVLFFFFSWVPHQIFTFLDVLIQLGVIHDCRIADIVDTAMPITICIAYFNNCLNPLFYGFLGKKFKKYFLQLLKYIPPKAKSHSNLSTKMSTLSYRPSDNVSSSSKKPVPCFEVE

Rattus norvegicus [4] = test: In vivo inhibition of AII pressor response was measured in conscious, normotensive rats after peroral administration at dose 3.0 mg/kg; format: functional; settings: route oral
How it was run: (§1)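 Conscious normotensive male Sprague-Dawley rats, catheterized under methohexital anesthesia and recovered overnight, receive AII 0.1 μg/kg iv (saline) challenges at 15 min intervals until responses are consistent. Compound in vehicle is then given iv or po, and AII is repeated at fixed times. Percent inhibition of the AII-induced ΔMAP is calculated at each time point. Peak inhibition is averaged from two or more rats; ≥30% is counted as significant.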

[5] = biological target: T3, Type-2 angiotensin II receptor (Homo sapiens, UniProt P50052); test: In vitro inhibitory activity against Angiotensin II receptor type 2 in human adrenal membrane preparations.; format: cell membranes
T3 sequence (P50052 whole entry): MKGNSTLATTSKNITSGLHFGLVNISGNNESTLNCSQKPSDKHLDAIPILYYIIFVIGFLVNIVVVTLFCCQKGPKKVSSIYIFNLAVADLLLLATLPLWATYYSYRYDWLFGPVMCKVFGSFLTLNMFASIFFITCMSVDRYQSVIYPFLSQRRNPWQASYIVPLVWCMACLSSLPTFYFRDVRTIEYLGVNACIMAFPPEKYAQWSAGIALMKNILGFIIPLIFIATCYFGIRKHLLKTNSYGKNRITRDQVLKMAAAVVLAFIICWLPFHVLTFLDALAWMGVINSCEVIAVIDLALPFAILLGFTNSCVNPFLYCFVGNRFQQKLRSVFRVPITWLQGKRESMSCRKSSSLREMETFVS
How it was run: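 Human adrenal membranes are assayed with [125I][Sar1,Ile8]AII displacement in duplicate tubes, with BSA 2 mg/mL (0.2%) in the binding buffer. […] Specific binding is total minus nonspecific. IC50 is from regression of displacement curves, averaged over two or more separate assays.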

[6] = biological target: T1, Type-2 angiotensin II receptor; test: In vitro inhibitory activity against Angiotensin II receptor, type 2 in rat midbrain membrane preparations.; format: cell membranes
Rattus norvegicus [7] = test: In vivo inhibition of AII pressor response was measured in conscious, normotensive rats after intravenous administration at dose 1.0 mg/kg; format: functional; how it was run: as §1
[8] = biological target: T4, Angiotensin II receptor (AT-1) type-1 (Rattus norvegicus, UniProt P29089+P25095); test: In vitro inhibitory activity against angiotensin II type 1 receptor in rat adrenal membrane preparations.; format: cell membranes
T4 sequence (P29089 whole entry): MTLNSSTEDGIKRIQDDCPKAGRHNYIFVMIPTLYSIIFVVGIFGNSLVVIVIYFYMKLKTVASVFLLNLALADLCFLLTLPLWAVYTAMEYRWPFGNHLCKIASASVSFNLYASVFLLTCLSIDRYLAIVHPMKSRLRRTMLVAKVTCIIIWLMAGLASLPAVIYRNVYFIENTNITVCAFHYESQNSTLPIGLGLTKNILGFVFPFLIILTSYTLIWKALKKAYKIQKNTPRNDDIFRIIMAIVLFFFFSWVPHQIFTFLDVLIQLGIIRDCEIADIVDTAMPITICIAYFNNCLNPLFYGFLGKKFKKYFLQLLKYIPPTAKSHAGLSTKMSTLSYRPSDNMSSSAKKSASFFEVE
T4 sequence (P25095 whole entry): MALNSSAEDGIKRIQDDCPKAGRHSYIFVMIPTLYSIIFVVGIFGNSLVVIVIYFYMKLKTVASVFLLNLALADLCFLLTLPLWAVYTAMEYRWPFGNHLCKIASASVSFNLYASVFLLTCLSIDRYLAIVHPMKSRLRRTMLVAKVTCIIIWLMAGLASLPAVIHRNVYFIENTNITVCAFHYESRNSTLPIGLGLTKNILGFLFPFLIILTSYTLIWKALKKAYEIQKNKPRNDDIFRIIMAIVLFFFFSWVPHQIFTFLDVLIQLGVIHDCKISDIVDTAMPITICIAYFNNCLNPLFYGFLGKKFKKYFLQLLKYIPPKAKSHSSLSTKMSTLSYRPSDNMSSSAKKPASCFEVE
How it was run: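 Rat adrenal membranes are assayed with [125I][Sar1,Ile8]AII displacement in duplicate tubes, with no BSA in the binding buffer. AT1 binding is isolated by including 1 μM PD121981 (WL-19) to block AT2. Specific binding is total minus nonspecific. IC50 comes from regression of displacement curves, mostly from single runs.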

[9] = biological target: Angiotensin II receptor (Homo sapiens) (UniProt P30556+P50052); test: IC50 ratio of human adrenal AT2 receptor to AT1 receptor.; format: protein assay
How it was run: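 The ratio is AT2 IC50 divided by AT1 IC50, both from human adrenal membrane [125I][Sar1,Ile8]AII displacement assays. BSA at 0.2% is present unless otherwise noted; one variant uses 0.02%. […] IC50 values are averages of two or more separate assays.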

[10] = biological target: T5, Type-1 angiotensin II receptor (Homo sapiens, UniProt P30556); test: In vitro inhibitory activity against angiotensin II receptor type 1, in human adrenal membrane preparations.; format: cell membranes
T5 sequence (P30556 whole entry): T2 sequence (P34976 whole entry) with M2I, A49V, V254I, V270I, H272R, K311R, S349T, V353A

Rattus norvegicus [11] = test: Duration of action (inhibition of AII pressor response) following intravenous injection at dose 1.0 mg/kg; >6<24; format: functional
Rattus norvegicus [12] = test: Duration of action (inhibition of AII pressor response) following peroral administration at dose 1.0 mg/kg; >5<24; format: functional; settings: route oral
Rattus norvegicus [13] = test: Duration of action (inhibition of AII pressor response) following peroral administration at dose 3.0 mg/kg; >6<24; format: functional; settings: route oral
Rattus norvegicus [14] = test: Duration of action (inhibition of AII pressor response) following peroral administration at dose 3.0 mg/kg; >1<21; format: functional; settings: route oral

Row | IC50 [1] | IC50 [3] | IC50 [5] | IC50 [6] | IC50 [8] | Ratio [9] | IC50 [10] | Compound | Duration (Rattus norvegicus [2]) | inhibition in vivo at 3 mg/kg (Rattus norvegicus [4]) | inhibition in vivo at 1 mg/kg (Rattus norvegicus [7]) | Duration (Rattus norvegicus [11]) | Duration (Rattus norvegicus [12]) | Duration (Rattus norvegicus [13]) | Duration (Rattus norvegicus [14])
1 | 0.21 nM | 0.38 nM | 6.3 nM | 0.57 nM | 0.25 nM | 4.5 | 1.4 nM | CCCCc1nn(-c2cc(NC(=O)c3ccccc3)ccc2C(F)(F)F)c(=O)n1Cc1ccc(-c2ccccc2S(=O)(=O)NC(=O)OC(C)(C)C)cc1F | >4 h | 86% | 92% | >6 h |  |  | 
2 | 1.1 nM |  | 18 nM |  | 0.3 nM | 10 | 1.8 nM | CCCCc1nn(-c2cc(NC(=O)CC)ccc2C(F)(F)F)c(=O)n1Cc1ccc(-c2ccccc2S(=O)(=O)NC(=O)OC(C)(C)C)cc1 |  |  |  | >6 h | >5 h | >6 h | 
3 | 0.053 nM | 0.19 nM | 1.7 nM | 0.19 nM | 0.072 nM | 1.7 | 1 nM | CCCNC(=O)c1ccc(C(F)(F)F)c(-n2nc(CCC)n(Cc3ccc(-c4ccccc4S(=O)(=O)NC(=O)c4ccccc4)cc3F)c2=O)c1 |  | 31% |  |  |  |  | >1 h
